The text below walks through data of PMC3235361 (Biochemistry, 2011).

Test [1] deals with differentiated PC-12 cells. Nature of the test: Neuroprotection against Aβ42, MTT assay, differentiated PC-12 cells. The conditions noted are these: both isomers to a similar extent, data not shown. Type of test: cell-based. A general note: Tetrazolium dyes change colour on reduction, which living cells bring about.
Test [2] relates to rat primary cortical or hippocampal neurons. The test can be described thus: Toxicity compared with WT Aβ across MTT and LDH assays, rat primary neurons. Type of test: cell-based. The note with it: 10 μM, 48 h. An outline of the steps:
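E18 rat cortical or hippocampal neurons on poly-D-lysine in DMEM/10% FBS; 5 μM cytosine arabinoside from 24 h; treated at day 6. HFIP-treated peptide films dissolved in 60 mM NaOH, diluted in medium (final NaOH ≤6 mM), sonicated; 10 μM final, 48 h. MTT: 4 h at 37°C, stop overnight, OD; 3 experiments. LDH release: 6 experiments. 6 wells/point; normalized to NaOH-medium control; ANOVA/Tukey.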

Turning to `CC(=O)N[C@@H](CC[S+](C)[O-])C(=O)O` (stereo partly drawn) [Ac-L-Met(O)], in test [1], the “protection against Aβ-induced toxicity, MTT (in words)” value was “significantly protected”. On to [Met(O)^35]Aβ42 [Aβ42-Met(O)], for which the “toxicity compared with the WT Aβ form (in words)” value in test [2] is listed as “significantly less toxic”. Regarding `CC(=O)N[C@H](CC[S+](C)[O-])C(=O)O` (stereo partly drawn) [Ac-D-Met(O)], the “protection against Aβ-induced toxicity, MTT (in words)” value in test [1] was “significantly protected”.
